# According to ChEMBL document CHEMBL4049456, “Identification of 4-(Aminomethyl)-6-(trifluoromethyl)-2-(phenoxy)pyridine Derivatives as Potent, Selective, and Orally Efficacious Inhibitors of the Copper-Dependent Amine Oxidase, Lysyl Oxidase-Like 2 (LOXL2)” (J Med Chem, 2017):
# How the values were obtained:
# [1] = target: T1, Lysyl oxidase homolog 3 (Homo sapiens, UniProt P58215); experiment: Inhibition of recombinant human LOXL3 assessed as reduction of H2O2 production from oxidative deamination of DAP preincubated for 2 hrs followed by substrate addition measured every 2 mins for 1 hr by amplex red reagent-based fluorescence assay
# T1 sequence (P58215 whole entry): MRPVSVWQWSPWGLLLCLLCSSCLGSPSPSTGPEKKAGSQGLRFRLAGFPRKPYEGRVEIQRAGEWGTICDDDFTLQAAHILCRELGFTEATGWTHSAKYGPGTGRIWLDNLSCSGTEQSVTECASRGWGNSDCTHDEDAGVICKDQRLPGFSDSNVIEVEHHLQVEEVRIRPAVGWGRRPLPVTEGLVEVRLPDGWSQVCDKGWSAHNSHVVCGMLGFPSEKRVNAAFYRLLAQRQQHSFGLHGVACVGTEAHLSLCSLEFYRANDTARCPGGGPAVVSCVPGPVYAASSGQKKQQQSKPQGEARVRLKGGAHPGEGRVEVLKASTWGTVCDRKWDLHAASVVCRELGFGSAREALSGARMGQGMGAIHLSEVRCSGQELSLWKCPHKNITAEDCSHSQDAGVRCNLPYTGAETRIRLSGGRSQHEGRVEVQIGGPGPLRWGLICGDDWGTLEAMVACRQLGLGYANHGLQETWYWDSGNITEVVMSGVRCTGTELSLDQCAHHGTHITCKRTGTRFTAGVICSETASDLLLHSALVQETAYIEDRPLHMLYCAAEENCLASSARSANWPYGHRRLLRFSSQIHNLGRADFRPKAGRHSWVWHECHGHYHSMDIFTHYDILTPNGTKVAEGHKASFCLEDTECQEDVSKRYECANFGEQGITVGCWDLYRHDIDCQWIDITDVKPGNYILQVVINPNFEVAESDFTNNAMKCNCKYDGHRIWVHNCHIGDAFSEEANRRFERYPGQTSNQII
# In short: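 Purified recombinant human LOXL3 was preincubated with compound for 2 h, then H2O2 produced from DAP deamination was measured.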
# [2] = target: T2, MAO-A (Homo sapiens, UniProt P21397); experiment: Inhibition of recombinant human MAO-A assessed as reduction of H2O2 production from oxidative deamination of tyramine at 10 uM preincubated for 2 hrs followed by substrate addition; conditions: probe tyramine
# T2 sequence (P21397 whole entry): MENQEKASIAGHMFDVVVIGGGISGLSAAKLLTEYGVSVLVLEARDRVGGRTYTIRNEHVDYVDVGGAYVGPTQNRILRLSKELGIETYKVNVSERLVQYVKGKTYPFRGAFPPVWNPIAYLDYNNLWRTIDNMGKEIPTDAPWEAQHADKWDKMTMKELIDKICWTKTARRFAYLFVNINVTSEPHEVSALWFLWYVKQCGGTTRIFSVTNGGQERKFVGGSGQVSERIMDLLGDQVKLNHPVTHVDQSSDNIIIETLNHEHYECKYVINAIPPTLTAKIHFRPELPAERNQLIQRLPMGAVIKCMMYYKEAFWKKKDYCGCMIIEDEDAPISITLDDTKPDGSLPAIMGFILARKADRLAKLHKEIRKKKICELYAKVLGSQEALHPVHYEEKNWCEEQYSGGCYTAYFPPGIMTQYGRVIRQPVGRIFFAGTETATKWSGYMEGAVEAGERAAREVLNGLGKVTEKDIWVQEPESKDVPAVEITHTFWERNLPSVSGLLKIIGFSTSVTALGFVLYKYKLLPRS
# In short: (§1)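 Purified recombinant human MAO-A (tyramine substrate) or MAO-B (benzylamine substrate) was preincubated with compound for 2 h. Percent inhibition was calculated against vehicle and enzyme-free controls.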
# [3] = target: T3, MAO-B (Homo sapiens, UniProt P27338); experiment: Inhibition of recombinant human MAO-B assessed as reduction of H2O2 production from oxidative deamination of benzylamine at 10 uM preincubated for 2 hrs followed by substrate addition; conditions: probe benzylamine; in short: as §1
# T3 sequence (P27338 whole entry): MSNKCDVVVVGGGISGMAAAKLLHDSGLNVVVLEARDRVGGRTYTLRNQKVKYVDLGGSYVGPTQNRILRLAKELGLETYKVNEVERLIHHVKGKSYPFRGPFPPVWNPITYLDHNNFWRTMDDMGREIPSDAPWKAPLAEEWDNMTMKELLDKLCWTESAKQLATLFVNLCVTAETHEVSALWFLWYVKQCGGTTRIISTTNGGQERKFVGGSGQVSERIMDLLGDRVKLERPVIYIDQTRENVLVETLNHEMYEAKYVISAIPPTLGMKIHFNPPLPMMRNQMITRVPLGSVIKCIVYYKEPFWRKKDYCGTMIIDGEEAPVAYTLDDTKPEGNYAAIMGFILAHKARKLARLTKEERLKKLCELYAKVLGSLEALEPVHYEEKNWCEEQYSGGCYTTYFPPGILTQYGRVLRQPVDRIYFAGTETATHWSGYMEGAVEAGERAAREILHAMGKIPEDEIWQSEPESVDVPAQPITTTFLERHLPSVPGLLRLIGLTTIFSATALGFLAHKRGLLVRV
# [4] = target: T4, Lysyl oxidase homolog 2 (Homo sapiens) (UniProt Q9Y4K0); experiment: Irreversible inhibition of human LOXL2 assessed as catalytic activity preincubated for 2 hrs followed by substrate addition measured every 2 mins for 1 hr by amplex red reagent-based fluorescence assay relative to control; design: concentration or dose not given beside the values
# T4 sequence (whole entry): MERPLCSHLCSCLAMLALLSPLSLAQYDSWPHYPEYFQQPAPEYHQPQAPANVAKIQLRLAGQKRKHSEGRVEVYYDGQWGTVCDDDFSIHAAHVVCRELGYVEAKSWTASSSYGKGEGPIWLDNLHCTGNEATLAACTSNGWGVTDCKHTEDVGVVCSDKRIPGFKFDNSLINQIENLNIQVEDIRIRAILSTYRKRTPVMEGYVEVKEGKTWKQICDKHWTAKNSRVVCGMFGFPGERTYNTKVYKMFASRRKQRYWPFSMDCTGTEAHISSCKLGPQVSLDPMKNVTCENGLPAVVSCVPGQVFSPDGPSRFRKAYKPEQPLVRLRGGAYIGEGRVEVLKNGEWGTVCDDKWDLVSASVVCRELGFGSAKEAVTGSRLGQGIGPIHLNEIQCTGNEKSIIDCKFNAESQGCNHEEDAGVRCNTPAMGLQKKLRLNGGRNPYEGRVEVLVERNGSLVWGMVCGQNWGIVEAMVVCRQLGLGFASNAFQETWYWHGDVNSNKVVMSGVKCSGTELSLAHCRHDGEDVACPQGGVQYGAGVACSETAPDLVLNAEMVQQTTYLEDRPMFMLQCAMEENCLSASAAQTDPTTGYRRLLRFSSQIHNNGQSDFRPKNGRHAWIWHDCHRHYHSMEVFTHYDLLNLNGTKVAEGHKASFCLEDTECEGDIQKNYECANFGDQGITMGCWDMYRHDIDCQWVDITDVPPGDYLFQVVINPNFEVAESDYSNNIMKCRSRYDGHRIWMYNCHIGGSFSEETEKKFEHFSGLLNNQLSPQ
# [5] = Protein binding in human plasma; format: ADME, cell-free; conditions: read-out: PPB (converted)
smiles,measurement,setting,value
Cl.NCc1cc(Oc2cccc(C(=O)N3C[C@@H](O)[C@H](F)C3)c2)nc(C(F)(F)F)c1 (racemic),IC50,[1],1.38 µM
same,"inhibition at 2 h, 10 µM",[2],< 10%
same,"inhibition at 2 h, 10 µM",[3],< 10%
same,inhibition,[4],97%
same,fraction unbound,[5],0.32
